Compound activity as filed in PubChem.
Most compounds without a hit are left out; they make up all but 3.4% or so of the library.
M1 ag: human M1 muscarinic receptor agonism; AID 588814; CHO-K1 hM1, Fluo-8 calcium fluorescence, agonist mode; 0% DMSO, 100% acetylcholine EC100; P11229; 360,000 tested, 0.33% active; activation, % at 3 µM;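 active means activation above the run's mean compound activation plus 3 SD, cut at about 16% in these data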;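 further: peak over basal fluorescence ratio within a 140 s kinetic read after compound addition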
Target sequence (P11229 whole entry, looked up): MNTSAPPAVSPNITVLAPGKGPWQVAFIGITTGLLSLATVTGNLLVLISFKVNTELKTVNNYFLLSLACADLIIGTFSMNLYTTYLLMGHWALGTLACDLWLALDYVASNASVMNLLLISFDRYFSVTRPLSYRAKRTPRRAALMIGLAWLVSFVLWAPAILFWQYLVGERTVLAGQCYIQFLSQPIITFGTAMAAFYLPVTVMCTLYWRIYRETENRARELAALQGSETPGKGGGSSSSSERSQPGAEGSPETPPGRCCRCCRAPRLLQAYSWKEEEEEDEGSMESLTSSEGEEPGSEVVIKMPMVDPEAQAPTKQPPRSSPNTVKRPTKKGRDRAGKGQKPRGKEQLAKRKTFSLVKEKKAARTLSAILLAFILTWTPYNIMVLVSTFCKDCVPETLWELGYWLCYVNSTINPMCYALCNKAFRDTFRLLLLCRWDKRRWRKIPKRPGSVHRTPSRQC
CHRM1 antagonist: antagonists of human M1 muscarinic receptor; AID 588852; inhibition, % at 3 µM; CHO-K1 hM1, Fluo-8 calcium fluorescence, ACh EC80 antagonist; 360,000 tested, 1.3% active;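 active means percent inhibition above its own plate's cutoff, namely the mean of that plate's compound wells plus 3 SD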;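 further: peak over basal fluorescence ratio during 140 s after agonist addition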
TAAR1 ag: agonists of human TAAR1 | Q96RJ0 | CHO RD-HGA16 TAAR1, Fluo-8 calcium fluorescence; vehicle wells 0%, saturating PEA agonist 100% | activation, % at 3 µM | 360,000 tested, 0.99% active;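 active means activation above the mean activation of all test compounds in the run plus 3 SD, cut at about 38% in these data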
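Benchmarks: low control DMSO, high control PEA (EC100); System: CHO RD-HGA16 cells carrying human TAAR1 plus Gα16; Detection: Fluo-8 fluorescence, 5 s baseline then 140 s kinetic read; Schedule: 17-24 h plating, Fluo-8 75 min 37 °C, 30 min RT; Read-out basis: % activation from peak over basal fluorescence ratio, DMSO-to-PEA scaled.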
TAAR1 antagonist: antagonists of human TAAR1; inhibition, % at 3 µM; 360,000 tested, 1.5% active; CHO RD-HGA16 TAAR1, Fluo-8 calcium fluorescence, antagonist; AID 624466;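 active means inhibition above a per-plate cutoff, the mean inhibition of test compounds on that plate plus 3 SD, cut at about 49% in these data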
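test system = CHO RD-HGA16 cells bearing hTAAR1 | replication = singlicate | controls = DMSO-only wells and EC80 β-PEA-stimulated wells | reagent = EC80 β-phenethylamine stimulus | read-out basis = percent inhibition of PEA-evoked calcium signal, max/basal emission ratio | schedule = seeding 17-24 h prior, 75-min 37 °C, 30-min RT dye loading | signal = kinetic Fluo-8 calcium fluorescence measurement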
M1 PAM: human CHRM1 positive allosteric modulation; P11229; CHO-K1 hM1, Fluo-8 calcium fluorescence, ACh EC20; 0% = ACh EC20, 100% = maximal ACh; activation, % at 3 µM; 360,000 tested, 0.088% active; AID 588819; in the data active means activation above about 19%, passing the limit was not always enough
TAAR1 ag confirm: human TAAR1 agonism, confirmed. AID 651783. activation, % at 3 µM. CHO RD-HGA16 TAAR1, Fluo-8 calcium fluorescence; scaled: DMSO 0%, maximal phenethylamine 100%. 2,400 tested, 82% active. shares compounds with TAAR1 ag;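 active means activation above a cutoff set at the run's mean compound activation plus 3 SD, cut at about 39% in these data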
Ga16 ag counter: counter-screen for TAAR1 agonists: nonselective agonists in parental cells; shares compounds with TAAR1 ag; CHO-Ga16 parental, Fluo-8 calcium fluorescence; normalized to maximal ATP response, DMSO zero; activation, % at 3 µM; 2,400 tested, 50% active;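 active means activation above the run cutoff, the mean activation over all tested wells plus 3 SD, cut at about 12% in these data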
TAAR1 desens: counter-screen for human TAAR1 agonists: agonists that desensitize TAAR1; inhibition, % at 3 µM; shares compounds with TAAR1 ag; 2,400 tested, 46% active; CHO RD-HGA16 hTAAR1, Fluo-8 calcium, beta-PEA response inhibition;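 active means inhibition above the run cutoff, the mean inhibition of all test compounds plus 3 SD, cut at about 49% in these data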;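 further: beta-PEA stimulus applied at its EC80; loss of beta-PEA calcium signal after compound pretreatment read as receptor desensitization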
Ga16 nonsel ant: nonselective Ga16 antagonism, counter-screen; shares compounds with TAAR1 ag; CHO-Ga16 ATP-induced calcium, Fluo-8 fluorescence; inhibition, % at 3 µM; 2,400 tested, 39% active; AID 651952;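 active means inhibition above the plate's mean compound inhibition plus 3 SD, computed per plate, cut at about 22% in these data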
Hits are given with their value; - = inactive; . = not tested or not shown.

SMILES | M1 ag | CHRM1 antagonist | TAAR1 ag | TAAR1 antagonist | M1 PAM | TAAR1 ag confirm | Ga16 ag counter | TAAR1 desens | Ga16 nonsel ant
CN1CCN(C2=Cc3ccccc3Sc3cc(F)c(Cl)cc32)CC1 | - | 69 | 46 | - | - | 38 | 16 | - | 24
COc1cc(OC)cc(C(=O)NC(=S)NNC(=O)Cc2cccs2)c1 | - | - | 80 | - | - | 56 | 37 | - | -
CC(O)[C@H]1CNCCN1CCc1cccc(F)c1 (stereo partly specified) | - | - | 73.6 | - | - | 67.0 | - | - | -
Cn1cccc1/C=N/n1c(-c2ccc(Cl)cc2Cl)n[nH]c1=S | - | - | 62 | - | - | 53 | 26 | - | 24
NS(=O)(=O)c1ccc(NC(=S)NCCc2ccccc2)cc1 | - | - | 54 | - | - | 82 | - | 68 | -
COc1cccc(CN2CCN(Cc3cc4ccccc4[nH]3)CC2CCO)c1 (stereo unspecified) | - | - | 63 | 69 | - | 70 | 49 | 81 | 56
CCOC(=O)Oc1ccc2oc(=O)cc(C)c2c1 | - | - | - | - | - | . | . | . | .
Cc1cccc(NC(=O)CNC(=O)[C@@H](Cc2ccccc2)NC(=O)[C@H]2O[C@@H](n3ccc(=O)[nH]c3=O)[C@H](O)[C@@H]2O)c1C | . | . | - | - | . | . | . | . | .
c1ccc(C2(CN3CCNC[C@H]3Cc3cccc4ccccc34)CC2)cc1 | - | - | 43.9 | - | - | 47.3 | 18.6 | - | 26.2
COc1cc(OC)cc(C(=O)NC(=S)NNC(=O)[C@H]2C[C@@H]2c2ccccc2)c1 | 43 | - | 174 | 107 | - | 113 | 102 | 89 | 65
COc1cccc(C(=O)N[C@@H](Cc2cccnc2)C(=O)N2CCC[C@H]2C(=O)NCCc2ccccc2Cl)c1 | . | . | 67 | 71 | . | 83 | - | 93 | -
O=C(N/N=C/C(Br)=C/c1ccccc1)C(O)c1ccccc1 (stereo unspecified) | - | - | - | - | - | . | . | . | .
C=CCN1C(=O)c2n[nH]c(C(C)C)c2C1c1ccc(C)cc1 (stereo unspecified) | . | . | - | - | . | . | . | . | .
OC1CCN(CC(O)C(F)(F)F)CC1 (stereo unspecified) | - | - | - | - | - | . | . | . | .
COC(=O)NNC(=O)c1ccc(Cl)cc1Cl | - | - | - | - | - | . | . | . | .
COc1ccc(NC(=O)N2CCc3ccccc3C2)cc1 | - | - | 52 | - | - | 47 | - | - | -
CC1(c2nc3ccccc3[nH]2)CCCC2=Nc3ccccc3CN21 (stereo unspecified) | . | . | - | - | . | . | . | . | .
CC(C)C[C@H](NC(=O)c1ccc(Cl)c(Cl)c1)C(=O)N1CCC[C@H]1C(=O)NCc1ccccc1 | . | . | - | - | . | . | . | . | .
N#Cc1ccc(C(=O)NCC2CCN(C(=O)C(=O)c3cccs3)CC2)cc1 | . | . | - | - | . | . | . | . | .
COc1ccc(Cl)cc1CN1CCN(c2nc(C)cc(C)c2C#N)CC1 | - | - | - | - | - | . | . | . | .
O=C(N[C@@H](Cc1cccnc1)C(=O)N1CCC[C@H]1C(=O)NCCc1ccccc1Cl)c1ccc(Cl)cc1Cl | . | . | 65 | 66 | . | 72 | - | 89 | -
O=C1NC(c2cccc(C(F)(F)F)c2)c2c(-c3ccccc3)n[nH]c21 (stereo unspecified) | . | . | - | - | . | . | . | . | .
Cc1cc(CN2CCN(c3ncc(Cc4ccccc4)cn3)CC2)cc(C)c1O | . | . | - | - | . | . | . | . | .
